Reference: ChEMBL document CHEMBL4177574, “A novel class of Plasmodial ClpP protease inhibitors as potential antimalarial agents” (Bioorg Med Chem, 2017)
Calls of active or inactive are those of the source. The calls are words filed in the database; no cut-off is given here. Where a SMILES comes first, the peptide text is derived from it. The star is where a group is joined. Cbz = O=C(OCc1ccccc1)*; OBn = c1ccc(CO*)cc1

Tests used:
[1] = Inhibition of recombinant Plasmodium falciparum ClpP expressed in Escherichia coli BL21(DE3) using Suc-LLVY-AMC substrate incubated for 3 to 6 hrs by fluorimetric assay
Summary of the method: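 The protease domain of PfClpP (aa 168–370) was His-tagged in pET28a, expressed in E. coli BL21(DE3) with 1 mM IPTG at 37 °C for 3–4 h, Ni-NTA purified and BCA quantified. Assay used 13 µM enzyme in 0.1 M sodium acetate pH 7.0 with 1.0 mM DTT and 50 µM Suc-LLVY-AMC final. AMC fluorescence (ex 355/em 460) was followed continuously for 3–6 h at RT; IC50 by curve fitting.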

Plasmodium falciparum [2] = experiment: Antimalarial activity against Plasmodium falciparum 3D7 assessed as inhibition of parasite growth incubated for 96 hrs in presence of 4% haematocrit by SYBR green dye based assay; type: functional, organism-based
Summary of the method: (§1)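 P. falciparum 3D7 in RPMI with 0.5% albumax at 4% haematocrit, sorbitol-synchronized, starting parasitaemia ~1%. Compound added at final 0–100 µM, with DMSO in control wells. Growth ran 96 h and was read by SYBR green DNA-dye fluorescence. Triplicate wells, experiment repeated twice; IC50 derived from these.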

[3] = Ratio of IC50 for inhibition of recombinant Plasmodium falciparum ClpP expressed in Escherichia coli BL21(DE3) to IC50 for antimalarial activity against Plasmodium falciparum 3D7
Plasmodium falciparum [4] = experiment: Antimalarial activity against Plasmodium falciparum 3D7 assessed as inhibition of parasite growth at 100 uM incubated for 96 hrs in presence of 4% haematocrit by SYBR green dye based assay; type: functional, organism-based; summary of the method: as §1
Plasmodium falciparum [5] = experiment: Antimalarial activity against Plasmodium falciparum 3D7 assessed as reduction in mature schizonts formation after 60 hrs post infection; type: functional, organism-based
Plasmodium falciparum [6] = experiment: Effect on apicoplast development in ACP-GFP expressing Plasmodium falciparum D10 at 10 uM measured during first cycle by DAPI dye based confocal laser-scanning microscopy; type: functional, organism-based
Summary of the method: (§2)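 D10 ACP-GFP parasites were grown like 3D7 with 100 nM pyrimethamine, and ring stages (8–10 hpi) were treated with compound. Parasites were sampled at 36/40 hpi and 72 hpi, DAPI-stained at 2 µg/mL final for 30 min at 37 °C, and imaged by confocal microscopy for apicoplast GFP morphology.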

Plasmodium falciparum [7] = experiment: Inhibition of apicoplast development in ACP-GFP expressing Plasmodium falciparum D10 at 10 uM measured during second cycle by DAPI dye based confocal laser-scanning microscopy; type: functional, organism-based; summary of the method: as §2
Plasmodium falciparum [8] = experiment: Inhibition of apicoplast growth in ACP-GFP expressing Plasmodium falciparum D10 at 10 uM measured during second cycle by DAPI dye based confocal laser-scanning microscopy; type: functional, organism-based; summary of the method: as §2
Plasmodium falciparum [9] = experiment: Inhibition of apicoplast development in ACP-GFP expressing Plasmodium falciparum D10 assessed as induction of round stump-like structures at 10 uM measured at 72 hrs post dose by DAPI dye based confocal laser-scanning microscopy; type: functional, organism-based; summary of the method: as §2
Plasmodium falciparum [10] = experiment: Inhibition of apicoplast development in ACP-GFP expressing Plasmodium falciparum D10 assessed as induction of round stump-like structures at 10 uM measured at 90 to 96 hrs post dose by DAPI dye based confocal laser-scanning microscopy; type: functional, organism-based
Plasmodium falciparum [11] = experiment: Effect on nuclear division in ACP-GFP expressing Plasmodium falciparum D10 apicoplast at 10 uM measured at 96 hrs post dose by DAPI dye based confocal laser-scanning microscopy; type: functional, organism-based
HeLa = experiment: Cytotoxic activity against human HeLa cells assessed as reduction in cell viability incubated for 48 hrs by MTT assay
[12] = Plasmodium falciparum, 3D7, 96 h, read-out: IC50

Compound | IC50 [1] [µM] | Ki ([1]; read-out: Ki) [µM] | IC50 (Plasmodium falciparum [2]; [12]) [µM] | Ki [1] | IC50 (Plasmodium falciparum [2]) | also measured
CCOC(=O)c1cnc(SCC(=O)NNC(=O)Cc2ccccc2)[nH]c1=O | 42 | 17 | 82.5 | – | – | –
CCOC(=O)c1cnc(SCCN2CCOCC2)n(CC(=O)c2ccccc2)c1=O | 40 | 16 | 19 | – | – | –
Cc1cc(SCC(=O)NNC(=O)Cc2ccccc2)nc(SCCN2CCOCC2)n1 | 30.3 | 12.3 | 14.4 | – | – | –
COc1cccc(NC(=O)CSc2nc3sc4c(c3c(=O)n2CCc2ccccc2)CC(C(C)C)OC4)c1 (stereo unspecified) | > 100 | – | – | Not Active | Not Active | –
O=C(CSc1ncc(C(=O)NCCCc2ccccc2)c(=O)n1Cc1ccccc1)c1ccc(O)cc1 | 53 | 21.6 | 9.2 | – | – | –
O=C(CSc1ncc(C(=O)NCCCc2ccccc2)c(=O)n1Cc1ccccc1)c1ccccc1 | 24 | 10 | 20 | – | – | –
Cc1cc(SCC(=O)NNC(=O)Cc2ccccc2)nc(SCC(=O)N2CCOCC2)n1 | 28.8 | 11.8 | 17.3 | – | – | –
O=C(NCCCc1ccccc1)c1cnc(SCC(=O)N2CCOCC2)n(Cc2ccccc2)c1=O | 46 | 18.8 | 11.7 | – | – | –
CC(CCc1ccccc1)NC(=O)CSc1nc2sc3c(c2c(=O)n1CCc1ccccc1)CC(C(C)C)OC3 (stereo unspecified) | 23 | 9 | 25 | – | – | –
CCN(CC)c1ccc(C(=O)CSc2nc(C)cc(SCC(=O)NNC(=O)Cc3ccccc3)n2)cc1 | 28.3 | 11.6 | 12.1 | – | – | –
N#Cc1ccc(C(=O)CSc2ncc(C(=O)NCCCc3ccccc3)c(=O)n2Cc2ccccc2)cc1 | > 100 | – | 13.7 | Not Active | – | –
CCc1nnc(NC(=O)CSc2nnc(-c3cc4ccccc4cc3O)n2CCOC)s1 | 30 | 12.1 | 27 | – | – | –
COc1ccc(C(=O)CSc2ncc(C(=O)NCCCc3ccccc3)c(=O)n2Cc2ccccc2)cc1 | 45 | 18 | 2.4 | – | – | Ratio IC50 [3]: 20
COc1ccc(C(=O)CSc2nc(C)cc(SCC(=O)NNC(=O)Cc3ccccc3)n2)cc1 | 34.7 | 14.2 | 11.8 | – | – | –
O=C(CSc1ncc(C(=O)NCCCc2ccccc2)c(=O)n1Cc1ccccc1)NNC(=O)Cc1ccccc1 | 72.6 | 29.5 | – | – | Not Active | inhibition (Plasmodium falciparum [4]): inactive
CCc1ccc(CSc2ncc(Cl)c(C(=O)NCCC(=O)Nc3ccc(Cl)cc3)n2)cc1 | > 100 | – | – | Not Active | Not Active | –

Compound | IC50 [1] [µM] | Ki ([1]; read-out: Ki) [µM] | IC50 (Plasmodium falciparum [2]; [12]) [µM] | Ki [1] | IC50 (Plasmodium falciparum [2]) | also measured
CCCCOc1ccc(-c2nn(-c3ccccc3)cc2/C=C(\C#N)C(=O)NCc2ccco2)c(C)c1 | > 100 | – | – | Not Active | Not Active | –
O=C(O)c1cnc2n(c1=O)CC(c1ccccc1)=C(CN1CCOCC1)S2 | > 100 | – | 11 | Not Active | – | –
COc1ccc(CNC(=O)C(=O)N/N=C/c2ccc(CNS(=O)(=O)c3ccc(Br)cc3)o2)cc1 | > 100 | – | – | Not Active | Not Active | –
O=C(CSc1nc(SCC(=O)NCc2ccco2)nc(SCC(=O)NCc2ccco2)n1)NCc1ccco1 | 92 | 38 | – | – | Not Active | –
Cc1cc(SCC(=O)NNC(=O)Cc2ccccc2)nc(SCC(=O)c2ccc(C#N)cc2)n1 | 37.4 | 15.3 | 12.4 | – | – | –
CCOC(=O)CSc1ncc(C(=O)NCCCc2ccccc2)c(=O)n1Cc1ccccc1 | 58.3 | 23.8 | 15.9 | – | – | –
Cc1cc(SCC(=O)NNC(=O)Cc2ccccc2)nc(SCC(=O)c2ccccc2)n1 | 26 | 11 | 75 | – | – | –
CCCc1cc(=O)oc2cc(OCC(=O)N[C@@H](CSCc3ccccc3)C(=O)O)ccc12 | > 100 | – | – | Not Active | Not Active | –
O=C(COc1ccccc1)Nc1cc(NC(=O)COc2ccccc2)cc(C(=O)Nc2nccs2)c1 | 88 | 36 | – | – | Not Active | –
CCCOc1ccc(-c2nn(-c3ccccc3)cc2/C=C2\SC(=S)N(CCc3ccccc3)C2=O)cc1F | > 100 | – | – | Not Active | Not Active | –
O=C(NCCCc1ccccc1)c1cnc(SCCN2CCOCC2)n(Cc2ccccc2)c1=O | 10.5 | 2.3 | 9 | – | – | Activity (Plasmodium falciparum [5]): Active; Activity (Plasmodium falciparum [6]): inactive; inhibition (Plasmodium falciparum [7]): Active; growth inhibition (GI) (Plasmodium falciparum [8]): Active; Activity (Plasmodium falciparum [9]): Active; Activity (Plasmodium falciparum [10]): Active; Activity (Plasmodium falciparum [11]): inactive; IC50 (HeLa): > 5000 µM
CCN(CC)c1ccc(C(=O)CSc2ncc(C(=O)NCCCc3ccccc3)c(=O)n2Cc2ccccc2)cc1 | > 100 | – | 9.2 | Not Active | – | –
O=C(CNC(=O)OCc1ccccc1)N[C@@H](CCC(=O)OCc1ccccc1)C(=O)OCc1ccccc1 (Cbz-Gly-Glu(OBn)-OBn) | > 100 | – | – | Not Active | Not Active | –
O=C(NCCCc1ccccc1)c1cnc(SCCN2CCOCC2)[nH]c1=O | 44 | 18 | 22 | – | – | –
CC(C)C1Cc2c(sc3nc(SCC(=O)NCc4ccccc4)n(CCc4ccccc4)c(=O)c23)CO1 (stereo unspecified) | > 100 | – | – | Not Active | Not Active | –
CCOC(=O)c1cnc(SCCN2CCOCC2)[nH]c1=O | > 100 | – | – | Not Active | Not Active | –
